The text below walks through data of ChEMBL document CHEMBL1926665, “Anti-AIDS agents 85. Design, synthesis, and evaluation of 1R,2R-dicamphanoyl-3,3-dimethyldihydropyrano-[2,3-c]xanthen-7(1H)-one (DCX) derivatives as novel anti-HIV agents” (Eur J Med Chem, 2012).

A short description of series [1]: Cytotoxicity against human TZM-bl cells by CytoTox-Glo assay. In kind it is cell-based.
Series [2] is described as follows: Selectivity index, ratio of CC50 for human TZM-bl cells to EC50 for wild type HIV1 NL4-3 infected in human TZM-bl cells. In kind it is toxicity, cell-based. The conditions noted are these: read-out: Ratio CC50/EC50. A digest of the protocol:
(§1)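 Selectivity index is CC50 ÷ EC50. CC50 came from the CytoTox-Glo cytotoxicity kit run per the maker's protocol in TZM-bl cells. EC50 came from the 48 h single-round TZM-bl luciferase infection assay (200 TCID50 virus, eight four-fold dilutions) against the NL4-3 or RTMDR1 strain. Values are averaged from at least three independent experiments.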

Series [3] has as its system Human immunodeficiency virus 1. Kind of series: Antiviral activity against wild type HIV1 NL4-3 infected in human TZM-bl cells after 48 hrs by luciferase reporter gene assay. The conditions noted are these: Human immunodeficiency virus 1, NL4-3, TZM-bl. In kind it is functional, organism-based. An outline of the steps:
(§2)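 Single-round infection of TZM-bl cells (NL4-3 or RTMDR1 strain), with luciferase reporter read-out. Virus at 200 TCID50 was mixed with eight four-fold serial dilutions of sample in growth medium, then incubated 48 h. Luciferase was read by luminometer. EC50 is the concentration giving a 50% drop in RLU versus virus control after background subtraction. Values are means of at least three independent experiments.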
On the technique in general: In a reporter assay the amount or activity of a reporter protein is the signal.

For series [4], the system named is Human immunodeficiency virus 1. The experiment in a line: Antiviral activity against drug-resistance HIV1 RTMDR1 infected in human TZM-bl cells after 48 hrs by luciferase reporter gene assay. In kind it is functional, organism-based. The conditions noted are these: Human immunodeficiency virus 1, RTMDR1, TZM-bl. A digest of the protocol: as §2
For series [5], the system named is Human immunodeficiency virus 1. The experiment in a line: Ratio of 2-EDCP EC50 to compound EC50 for wild type HIV1 NL4-3 infected in human TZM-bl cells. In kind it is functional.
The nature of series [6]: Selectivity index, ratio of CC50 for human TZM-bl cells to EC50 for drug-resistance HIV1 RTMDR1 infected in human TZM-bl cells. The conditions noted are these: read-out: Ratio CC50/EC50. In kind it is toxicity, cell-based. A digest of the protocol: as §1
Series [7] has as its system Human immunodeficiency virus 1. Kind of series: Antiviral activity against drug-resistance HIV1. In kind it is functional, organism-based.
The subject of series [8] is Human immunodeficiency virus 1. The experiment in a line: Antiviral activity against wild type HIV1. In kind it is functional, organism-based.

Usually CC50 stands for the concentration giving 50% cytotoxicity. By EC50 is commonly meant the concentration needed to bring the measured effect to its halfway point. High values mean a less potent agent, low ones a more potent agent. With `COc1cc2c(c3oc4cc(C#N)ccc4c(=O)c13)[C@@H](OC(=O)C13CCC(C)(C(=O)O1)C3(C)C)[C@@H](OC(=O)C13CCC(C)(C(=O)O1)C3(C)C)C(C)(C)O2` (stereo partly drawn), in series [1], the CC50 stood at 9080 nM. The selectivity ratio in series [2] stood at 45.4. Further, the EC50 in series [3] is 200 nM.

With `COc1cc2c(c3oc4ccc(C#N)cc4c(=O)c13)[C@@H](OC(=O)C13CCC(C)(C(=O)O1)C3(C)C)[C@@H](OC(=O)C13CCC(C)(C(=O)O1)C3(C)C)C(C)(C)O2` (stereo partly drawn), in series [1], the CC50 is more than 13800 nM. The selectivity ratio in series [2] is more than 47.8. Also, in series [3], the response was half-maximal at 290 nM (EC50).

As for `COc1cc2c(c3oc4ccccc4c(=O)c13)[C@@H](OC(=O)C13CCC(C)(C(=O)O1)C3(C)C)[C@@H](OC(=O)C13CCC(C)(C(=O)O1)C3(C)C)C(C)(C)O2` (stereo partly drawn), the EC50 in series [4] was 74 nM; in series [3], 63 nM. Further, the CC50 in series [1] is more than 14300 nM. Besides, the values for the selectivity ratio in series [2] and in series [6] were more than 227 and more than 193, respectively. For the same compound, the “Ratio EC50” value in series [5] was found to be 1.5.

Compound `COc1cc2c(c3oc4ccccc4/c(=N\O)c13)[C@@H](OC(=O)C13CCC(C)(C(=O)O1)C3(C)C)[C@@H](OC(=O)C13CCC(C)(C(=O)O1)C3(C)C)C(C)(C)O2` (stereo partly drawn) registered a CC50 in series [1] of more than 13900 nM. Also, the selectivity ratio in series [2] was more than 118. In series [3], the midpoint of the response, the EC50, lay at 120 nM.

As for `COc1cc2c(c3oc4c(C)cccc4c(=O)c13)[C@@H](OC(=O)C13CCC(C)(C(=O)O1)C3(C)C)[C@@H](OC(=O)C13CCC(C)(C(=O)O1)C3(C)C)C(C)(C)O2` (stereo partly drawn), half-maximal cytotoxicity in series [1] (CC50) was put at 4320 nM. For the same compound, the selectivity ratio in series [2] was determined as 2.84. Besides, a half-maximal response in series [3] (EC50) required 1520 nM.

For the compound `COc1cc2c(c3oc4cc(C)ccc4c(=O)c13)[C@@H](OC(=O)C13CCC(C)(C(=O)O1)C3(C)C)[C@@H](OC(=O)C13CCC(C)(C(=O)O1)C3(C)C)C(C)(C)O2` (stereo partly drawn), the results for the EC50 in series [4] and in series [3] were 363 nM and 95 nM, respectively. The CC50 in series [1] was more than 14000 nM. Moreover, the selectivity ratio was more than 147 in series [2] and more than 38.6 in series [6].

`COc1cc2c(c3oc4ccc(C)cc4c(=O)c13)[C@@H](OC(=O)C13CCC(C)(C(=O)O1)C3(C)C)[C@@H](OC(=O)C13CCC(C)(C(=O)O1)C3(C)C)C(C)(C)O2` (stereo partly drawn): the EC50 in series [4] came out at 81 nM; in series [3], 65 nM. In series [1], this compound gave a CC50 of 11400 nM. For the same compound, the selectivity ratio in series [2] came to 175; in series [6], 141.

On to `COc1cc2c(c3oc4cccc(C)c4c(=O)c13)[C@@H](OC(=O)C13CCC(C)(C(=O)O1)C3(C)C)[C@@H](OC(=O)C13CCC(C)(C(=O)O1)C3(C)C)C(C)(C)O2` (stereo partly drawn), for which the EC50 came out at 370 nM in series [4] and 150 nM in series [3]. The compound further had a CC50 in series [1] of 11600 nM. For the same compound, the results for the selectivity ratio in series [2] and in series [6] were 77.3 and 31.4, respectively.

As to `COc1ccc2c(=O)c3c(OC)cc4c(c3oc2c1)[C@@H](OC(=O)C12CCC(C)(C(=O)O1)C2(C)C)[C@@H](OC(=O)C12CCC(C)(C(=O)O1)C2(C)C)C(C)(C)O4` (stereo partly drawn), in series [1], the CC50 is more than 13700 nM. The selectivity ratio in series [2] was more than 37.8. This compound registered an EC50 in series [3] of 362 nM.

With `COc1ccc2oc3c4c(cc(OC)c3c(=O)c2c1)OC(C)(C)[C@H](OC(=O)C12CCC(C)(C(=O)O1)C2(C)C)[C@@H]4OC(=O)C12CCC(C)(C(=O)O1)C2(C)C` (stereo partly drawn), the results for the EC50 in series [4] and in series [3] were 420 nM and 120 nM, respectively. Further, in series [1], the midpoint of cytotoxicity, the CC50, lay at 10800 nM. The selectivity ratio in series [2] was determined as 88.8; in series [6], 25.7.

In series [1], `COc1cccc2oc3c4c(cc(OC)c3c(=O)c12)OC(C)(C)[C@H](OC(=O)C12CCC(C)(C(=O)O1)C2(C)C)[C@@H]4OC(=O)C12CCC(C)(C(=O)O1)C2(C)C` (stereo partly drawn) returned a CC50 of 11600 nM. For the same compound, the selectivity ratio in series [2] is 6.83. The compound also registered an EC50 in series [3] of 1700 nM.

In series [1], `COc1cc(C)c2c(=O)c3c(OC)cc4c(c3oc2c1)[C@@H](OC(=O)C12CCC(C)(C(=O)O1)C2(C)C)[C@@H](OC(=O)C12CCC(C)(C(=O)O1)C2(C)C)C(C)(C)O4` (stereo partly drawn) showed a CC50 of more than 26800 nM. The selectivity ratio in series [2] is more than 192. This compound also had an EC50 in series [3] of 140 nM.

In the case of `COc1cc2c(c3oc4cccc(O)c4c(=O)c13)[C@@H](OC(=O)C13CCC(C)(C(=O)O1)C3(C)C)[C@@H](OC(=O)C13CCC(C)(C(=O)O1)C3(C)C)C(C)(C)O2` (stereo partly drawn), the midpoint of cytotoxicity in series [1], the CC50, lay at 8100 nM. Also, the selectivity ratio in series [2] was 24.5. The compound further registered an EC50 in series [3] of 330 nM.

`COc1cc2c(c3oc4c(F)cccc4c(=O)c13)[C@@H](OC(=O)C13CCC(C)(C(=O)O1)C3(C)C)[C@@H](OC(=O)C13CCC(C)(C(=O)O1)C3(C)C)C(C)(C)O2` (stereo partly drawn): in series [1], the CC50 turned out to be 7800 nM. In addition, the selectivity ratio in series [2] worked out at 33.9. This compound also came in with an EC50 in series [3] of 230 nM.

`COc1cc2c(c3oc4ccc(F)cc4c(=O)c13)[C@@H](OC(=O)C13CCC(C)(C(=O)O1)C3(C)C)[C@@H](OC(=O)C13CCC(C)(C(=O)O1)C3(C)C)C(C)(C)O2` (stereo partly drawn): the EC50 in series [4] came out at 160 nM; in series [3], 100 nM. The compound also displayed a CC50 in series [1] of 26000 nM. In addition, the results for the selectivity ratio in series [2] and in series [6] were 260 and 162, respectively.

Regarding `COc1cc2c(c3oc4cccc(F)c4c(=O)c13)[C@@H](OC(=O)C13CCC(C)(C(=O)O1)C3(C)C)[C@@H](OC(=O)C13CCC(C)(C(=O)O1)C3(C)C)C(C)(C)O2` (stereo partly drawn), the EC50 in series [4] was 65 nM; in series [3] it was 62 nM. The CC50 in series [1] is more than 13900 nM. Besides, the selectivity ratio in series [2] was more than 224; in series [6], more than 214.

In the case of `COc1cc2c(c3oc4ccc(Br)cc4c(=O)c13)[C@@H](OC(=O)C13CCC(C)(C(=O)O1)C3(C)C)[C@@H](OC(=O)C13CCC(C)(C(=O)O1)C3(C)C)C(C)(C)O2` (stereo partly drawn), the CC50 in series [1] stood at 9230 nM. Moreover, the selectivity ratio in series [2] turned out to be 6.83. Moreover, in series [3], the EC50 worked out at 1470 nM.

The compound `COc1cc2c(c3oc4ccc(CBr)cc4c(=O)c13)[C@@H](OC(=O)C13CCC(C)(C(=O)O1)C3(C)C)[C@@H](OC(=O)C13CCC(C)(C(=O)O1)C3(C)C)C(C)(C)O2` (stereo partly drawn) yielded a CC50 in series [1] of more than 25200 nM. Also, the selectivity ratio in series [2] was more than 5.55. Moreover, a half-maximal effect in series [3] (EC50) was put at 4530 nM.

On to `CC1(C)Oc2ccc3c(=O)c4ccccc4oc3c2[C@@H](OC(=O)C23CCC(C)(C(=O)O2)C3(C)C)[C@H]1OC(=O)C12CCC(C)(C(=O)O1)C2(C)C` (stereo partly drawn), for which the EC50 is 546 nM in series [4] and 308 nM in series [3]. The CC50 in series [1] is more than 29800 nM. The values for the selectivity ratio in series [2] and in series [6] were more than 96.8 and more than 54.6, respectively.

Consider `Cc1cc(=O)c2c(C)cc3c(c2o1)[C@@H](OC(=O)C12CCC(C)(C(=O)O1)C2(C)C)[C@@H](OC(=O)C12CCC(C)(C(=O)O1)C2(C)C)C(C)(C)O3` (stereo partly drawn), for which the EC50 is 490 nM in series [7] and 36 nM in series [8].

For `CCc1cc(=O)c2ccc3c(c2o1)[C@@H](OC(=O)C12CCC(C)(C(=O)O1)C2(C)C)[C@@H](OC(=O)C12CCC(C)(C(=O)O1)C2(C)C)C(C)(C)O3` (stereo partly drawn), the EC50 in series [7] stood at 110 nM; in series [4] it was 110 nM; in series [8], 70 nM; in series [3], 89 nM. The same compound came in with a CC50 in series [1] of 12100 nM. The selectivity ratio in series [2] is 136; in series [6], 110.
